A short description of data set [1]: Inhibition of H+/K+ ATPase in hog gastric mucosa by competitive binding assay. Type of data set: tissue-based, Sus scrofa. The gist of the method:
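Competitive binding assay using H+/K+-ATPase prepared from hog gastric mucosa; activity reported as −log IC50.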

Data set [2] in a line: Dissociation constant, pKa of the compound. The class given is physicochemical. A digest of the protocol:
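Potentiometric co-solvent titration in 0.15 mol/L KCl over pH 2.0–11.0 at 25 °C. Methanol co-solvent at varying proportions; 0.5 mol/L KOH and HCl as titrants. Aqueous pKa obtained by linear extrapolation to 0% co-solvent (Yasuda–Shedlovsky plot).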

Data set [3] is described as follows: Lipophilicity, log D at pH 7.4. Conditions: buffer. The class given is physicochemical.
The nature of data set [4]: Lipophilicity, log P of the compound. The class given is physicochemical. Conditions: octanol/water.

Each structure is given as a SMILES string.

The source of these data is ChEMBL document CHEMBL1149711, “Novel indanyl-substituted imidazo[1,2-a]pyridines as potent reversible inhibitors of the gastric H+/K+-ATPase” (Bioorg Med Chem Lett, 2007).

In the case of `Cc1nc2c(N[C@H]3c4ccccc4C[C@@H]3O)cc(C(=O)N(C)C)cn2c1C`, the “Log IC50” value in data set [1] is listed as -6.3. Besides, the pKa (as a rule, the negative logarithm of the acid dissociation constant) in data set [2] was determined as 6.24. Besides, in data set [3], the logD (as a rule, lipophilicity at a set pH, counting ionised and neutral species) is 2.82. For the same molecule, the logP (usually the decadic logarithm of the partition coefficient of the neutral form, usually between octanol and water) in data set [4] came out at 2.85.
`COCCNC(=O)c1cc(N[C@H]2c3ccccc3C[C@@H]2O)c2nc(C)c(C)n2c1`: the “Log IC50” value in data set [1] is -4.7. The pKa in data set [2] was 6.01. For the same molecule, in data set [3], the logD came to 3.41. This molecule also came in with a logP in data set [4] of 3.43.
Consider `COc1cccc2c1[C@H](Oc1cc(C(=O)N(C)C)cn3c(C)c(C)nc13)[C@@H](O)C2`, for which, in data set [1], the “Log IC50” value is recorded as -5.7. For the same molecule, the pKa in data set [2] worked out at 6.27. Moreover, in data set [3], the pH-dependent lipophilicity (logD) came out at 2.27. The same molecule gave a logP in data set [4] of 2.3.
In the same order, the values of `CCc1cccc(C)c1CNc1cc(C(N)=O)cn2c(C)c(C)nc12` are -6.2, 6.1, 4.93 and 4.95.
On to `Cc1nc2c(N[C@H]3c4ccccc4C[C@@H]3O)cc(C(N)=O)cn2c1C`, for which the “Log IC50” value in data set [1] was -4.8. In data set [2], this molecule came in with a pKa of 5.97. Besides, in data set [3], the logD came out at 3.09. This molecule also displayed a lipophilicity (logP) in data set [4] of 3.11.
Consider `CNC(=O)c1cc(N[C@H]2c3ccccc3C[C@@H]2O)c2nc(C)c(C)n2c1`, for which, in data set [1], the “Log IC50” value was -5.4. In data set [2], this molecule yielded a pKa of 5.97. Besides, in data set [3], the logD came out at 3.39. The molecule also yielded a logP in data set [4] of 3.4.
In the same order, the values of `Cc1cccc2c1[C@H](Oc1cc(C(=O)N(C)C)cn3c(C)c(C)nc13)[C@@H](O)C2` are -6.9, 6.22, 2.56 and 2.59.
As for `Cc1nc2c(O[C@H]3c4ccccc4C[C@@H]3O)cc(C(=O)N(C)C)cn2c1C`, in data set [1], the “Log IC50” value is given as -5.7. Moreover, the pKa in data set [2] came to 6.21. The molecule further came in with a logD in data set [3] of 2.16. In data set [4], the logP was found to be 2.2.
